Measurements taken from ChEMBL document CHEMBL4011628, “Pharmacophore Identification and Scaffold Exploration to Discover Novel, Potent, and Chemically Stable Inhibitors of Acid Ceramidase in Melanoma Cells” (J Med Chem, 2017).
Activity calls are given as the source filed them. The rule behind the calls is not given here.

Assays:
Acid ceramidase [1] = target: Acid ceramidase (Homo sapiens, UniProt Q13510); test: Inhibition of human C-terminal His-tagged acid ceramidase variant 1 expressed in HEK293 cells using fluorogenic substrate Rbm-14-12 preincubated for 30 mins followed by substrate addition measured after 1 hr by fluorogenic assay; type: cell-based
[2] = Half life in mouse plasma at 2 uM up to 120 mins by UPLC/MS analysis; type: ADME, cell-free
Procedure, shortened: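 Mouse plasma with 5% DMSO, prewarmed 15 min at 37 °C; compound final 2.0 μM. Aliquots at 0, 5, 15, 30, 60 and 120 min quenched in cold ACN containing 200 nM warfarin internal standard. Spun 3500g, 15 min, 4 °C; supernatant run on UPLC/MS TQD. Half-life from one-phase decay fit of peak area versus time.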

[3] = Half life in acetate buffer at pH 4.5 at 10 uM by UPLC/MS analysis; type: physicochemical
Procedure, shortened: (§1)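 Compound taken from 10 mM DMSO stock to 10 μM in PBS pH 7.4 (prewarmed) or acetate pH 4.5, held at 37 °C with shaking. Samples taken over time and diluted in ACN. Analysed by UPLC BEH C18 (30–100% ACN over 4 min) with qTOF HRMS in positive ion mode. Half-life from one-phase decay fit of peak area versus time.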

[4] = Half life in PBS buffer at pH 7.4 at 10 uM by UPLC/MS analysis; type: physicochemical; procedure, shortened: as §1
Acid ceramidase [5] = target: T1, Acid ceramidase (Homo sapiens, UniProt Q13510); test: Inhibition of acid ceramidase in human G361 cells using fluorogenic substrate Rbm-14-12 preincubated for 2 hrs followed by substrate addition measured after 3 hrs by fluorogenic assay; type: cell-based
T1 sequence (Q13510 whole entry): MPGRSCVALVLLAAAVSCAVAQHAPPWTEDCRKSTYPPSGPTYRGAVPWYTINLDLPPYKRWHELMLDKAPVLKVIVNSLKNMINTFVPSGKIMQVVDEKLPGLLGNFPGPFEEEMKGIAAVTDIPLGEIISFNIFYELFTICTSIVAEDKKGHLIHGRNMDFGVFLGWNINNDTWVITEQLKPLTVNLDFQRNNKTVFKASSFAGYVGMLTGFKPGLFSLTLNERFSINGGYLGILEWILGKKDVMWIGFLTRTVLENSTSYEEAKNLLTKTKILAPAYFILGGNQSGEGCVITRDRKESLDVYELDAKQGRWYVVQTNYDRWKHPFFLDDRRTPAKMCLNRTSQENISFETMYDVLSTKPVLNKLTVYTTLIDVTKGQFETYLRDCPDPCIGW
Procedure, shortened: (§2)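 A375 (5 × 10^4) or G-361 (2.5 × 10^4) cells grown in DMEM with 10% FBS and 2 mM glutamine. Compounds or DMSO added 24 h after seeding, 2 h at 37 °C. Rbm-14-12 then added to 20 μM final for 3 h. Stopped with methanol/NaIO4; fluorescence read at ex 355/em 460. Run in triplicate; IC50 from four-parameter fit, mean ± SD of two independent experiments.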

Acid ceramidase [6] = target: T1, Acid ceramidase; test: Inhibition of acid ceramidase in human A375 cells using fluorogenic substrate Rbm-14-12 preincubated for 2 hrs followed by substrate addition measured after 3 hrs by fluorogenic assay; type: cell-based; procedure, shortened: as §2
A-375 = test: Cytotoxicity against human A375 cells assessed as […] in cell viability after 72 hrs by MTT assay; type: cell-based; conditions: a-375, 72 h
[7] = target: T2, Acid ceramidase (Homo sapiens) (UniProt Q13510); test: Covalent binding affinity to recombinant human acid ceramidase assessed as N-terminal CTSIVAEDK peptide adduct formation at 10:1 molar ratio of compound to protein after 1 hr by trypsin digestion-based UPLC-MS analysis
T2 sequence (whole entry): T1 sequence (Q13510 whole entry)
Procedure, shortened: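 Purified recombinant human AC (10 μg) preincubated 1 h at 37 °C in 20 mM acetate pH 4.5 with 3 mM DTT. Compound then added at 10:1 molar ratio to protein, 1 h at 37 °C; DMSO control. Stopped with cold acetone, pellet dried, redissolved in 50 mM (NH4)2CO3 pH 8. Trypsin 1:50 w/w overnight at 37 °C; peptides read by LC-MS.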

G-361 = test: Cytotoxicity against human G361 cells assessed as […] in cell viability after 72 hrs by MTT assay; type: cell-based; conditions: g-361, 72 h

| IC50 (Acid ceramidase [1]) | half-life at 2 µM [2] | half-life at 10 µM [3] | half-life at 10 µM [4] | IC50 (Acid ceramidase [5]) | IC50 (Acid ceramidase [6]) | Activity [7] | Structure (SMILES) | Activity (A-375) | Activity (G-361) |
| --- | --- | --- | --- | --- | --- | --- | --- | --- | --- |
| > 10000 nM | – | – | – | – | – | – | O=C(NCCCCc1ccccc1)Nc1nc2ccccc2[nH]1 | – | – |
| 68.4 nM | < 5 min | 27 min | 10 min | – | – | – | Cc1ccccc1CNC(=O)n1c(N)nc2ccccc21 | – | – |
| 20.7 nM | – | – | – | 758 nM | 191 nM | – | CCCCCCNC(=O)n1cc(F)c(=O)[nH]c1=O [CARMOFUR] | – | – |
| 9.9 nM | > 120 min | > 120 min | 81 min | – | – | – | CCCCCCNC(=O)n1ncc2ccccc21 | – | – |
| > 10000 nM | – | – | – | – | – | – | CCCCCCNC(=O)Nc1nc2ccccc2o1 | – | – |
| 13.9 nM | > 120 min | > 120 min | > 120 min | 2780 nM | 967 nM | Active | COc1nc2ccccc2n1C(=O)NCCCCc1ccccc1 | Non-Toxic | Non-Toxic |
| 7 nM | < 5 min | 34 min | 23 min | – | – | – | Cc1ccc(CNC(=O)n2c(N)nc3ccccc32)cc1 | – | – |
| 0.9 nM | 9 min | 43 min | 14 min | – | – | – | Nc1nc2ccccc2n1C(=O)NCCCCc1ccccc1 | – | – |
| 22.5 nM | 108 min | 94 min | > 120 min | 2800 nM | 1060 nM | – | O=C(NCc1ccccc1)n1cnc2ccccc21 | Non-Toxic | Non-Toxic |
| 4.1 nM | 13 min | > 120 min | 17 min | – | – | – | CCCCCCNC(=O)n1nnc2ccccc21 | – | – |
| 55.9 nM | 44 min | 82 min | 58 min | – | – | – | Cc1ccccc1CNC(=O)n1cnc2ccccc21 | – | – |
| 1 nM | 11 min | 8 min | 7 min | – | – | – | Cc1nc2ccccc2n1C(=O)NCCCCc1ccccc1 | – | – |
| 7 nM | 29 min | > 120 min | 9 min | – | – | – | CCCCCCNC(=O)N1C(=O)c2ccccc2C1=O | – | – |
| > 10000 nM | – | – | – | – | – | – | CCCCCCNC(=O)Nc1nc2ccccc2s1 | – | – |
| 6.6 nM | > 120 min | > 120 min | 59 min | – | – | – | CCCCCCNC(=O)n1cnc2ccccc21 | – | – |
| > 10000 nM | – | – | – | – | – | – | O=C(NCCCCc1ccccc1)Nc1nc2ccccc2s1 | – | – |

| IC50 (Acid ceramidase [1]) | half-life at 2 µM [2] | half-life at 10 µM [3] | half-life at 10 µM [4] | IC50 (Acid ceramidase [5]) | IC50 (Acid ceramidase [6]) | Activity [7] | Structure (SMILES) | Activity (A-375) | Activity (G-361) |
| --- | --- | --- | --- | --- | --- | --- | --- | --- | --- |
| 2.4 nM | 23 min | > 120 min | 6 min | – | – | – | O=C(NCCCCc1ccccc1)N1C(=O)c2ccccc2C1=O | – | – |
| 2.5 nM | > 120 min | > 120 min | 50 min | 230 nM | 75.6 nM | Active | O=C(NCCCCc1ccccc1)n1cnc2ccccc21 | Non-Toxic | Non-Toxic |
| 21 nM | > 120 min | > 120 min | > 120 min | – | – | – | O=C(NCCCCc1ccccc1)n1c(=O)n(C(=O)NCCCCc2ccccc2)c2ccccc21 | – | – |
| 4.7 nM | > 120 min | > 120 min | 134 min | – | – | – | O=C(NCCCCc1ccccc1)n1ncc2ccccc21 | – | – |
| 8.3 nM | 71 min | > 120 min | 56 min | – | – | – | Cc1cccc(CNC(=O)n2cnc3ccccc32)c1 | – | – |
| 29.3 nM | 13 min | 42 min | 13 min | – | – | – | Nc1nc2ccccc2n1C(=O)NCc1ccccc1 | – | – |
| 2.1 nM | – | > 120 min | – | – | – | – | O=C(NCCCCc1ccccc1)n1nnc2ccccc21 | – | – |
| 8.5 nM | < 5 min | 27 min | 11 min | – | – | – | Cc1cccc(CNC(=O)n2c(N)nc3ccccc32)c1 | – | – |
| 1.3 nM | < 5 min | > 120 min | 2 min | – | – | – | O=C(NCCCCc1ccccc1)n1nnc2ncccc21 | – | – |
| 14.8 nM | 94 min | > 120 min | > 120 min | 928 nM | 505 nM | – | Cc1ccc(CNC(=O)n2cnc3ccccc32)cc1 | Non-Toxic | Non-Toxic |
| 2.2 nM | < 5 min | > 120 min | 2 min | – | – | – | CCCCCCNC(=O)n1nnc2ncccc21 | – | – |
| > 10000 nM | – | – | – | – | – | – | O=C(NCCCCc1ccccc1)Nc1nc2ccccc2o1 | – | – |
| 2.4 nM | – | – | – | – | – | – | CCCCCCNC(=O)n1c(N)nc2ccccc21 | – | – |
| > 10000 nM | – | – | – | – | – | – | CCCCCCNC(=O)Nc1nc2ccccc2[nH]1 | – | – |
| > 10000 nM | > 120 min | > 120 min | > 120 min | – | – | – | O=C(NCCCCc1ccccc1)n1c(=O)[nH]c2ccccc21 | – | – |
